Here are results for 96 molecules from ChEMBL document CHEMBL4513216, “Probing the Open Global Health Chemical Diversity Library for Multistage-Active Starting Points for Next-Generation Antimalarials” (ACS Infect Dis, 2020).

The nature of the data set: Toxicity liver stage against HepG2, at 10uM. It counts as cell-based. The arrangement: test concentration 10 uM, cell line HepG2-A16-CD81EGFP. The note with it: human, HepG2-A16-CD81EGFP cells; read-out: INHIBITION
The procedure, abridged:
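Uninfected HepG2-A16-CD81EGFP cells, 3 × 10^3 per well, 1536-well, plated on prespotted compound at 10 μM final, parasite-free screening media added to match infected plates; puromycin 10 μM positive, DMSO 0.5% negative; run in parallel with 48 h PbLuc assay at 37 °C, 5% CO2; viability by CellTiter-Glo luminescence, normalized to controls.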
As for `CCOC(=O)c1cnn(-c2cc(Oc3cccc(C)c3)ncn2)c1N`, the cytotoxicity at 10 µM stood at 16.9%.
For `Cn1c(CN2CCOC[C@H]2c2nc(C(C)(C)C)co2)nc2ccccc21`, the cytotoxicity at 10 µM amounted to 4.78%.
With `CS(=O)(=O)NC[C@H]1Cn2c(-c3ccc(F)cc3)cnc2CO1`, the cytotoxicity at 10 µM was -7.47%.
For the molecule `CCOc1ccc(C(=O)Nc2c(C)nc3ccc(Cl)cn3c2=O)cc1`, the cytotoxicity at 10 µM is -4.31%.
For `CCN1C(=O)C(C#N)=C(C)/C(=C/C2=Cc3ccccc3OC2)C1=O`, the cytotoxicity at 10 µM was -40.9%.
In the case of `COCCNC(=O)c1sccc1N(C)S(=O)(=O)c1ccc(Cl)cc1` it was 6.33%; in that of `CCn1ncc(Cn2cc(Cl)c(N)n2)c1C`, -8.55%.
As for `CC(C)c1cc(C(=O)NCCN2CCOCC2)nc(N2CCCC2)n1`, the cytotoxicity at 10 µM stood at 8.82%.
For the molecule `c1ccc(N2CCN(Cc3cnc(C4CCCCO4)nc3)CC2)nc1` (stereo unspecified), the cytotoxicity at 10 µM was -3%.
With `CCc1cc(C(F)(F)F)c2c(C3CCN(C(=O)COC)CC3)noc2n1`, the cytotoxicity at 10 µM was 14%.
Turning to `O=C(Cc1ccccn1)N1CCc2c(O)nc(-c3cnccn3)nc2C1`, the cytotoxicity at 10 µM was -27%.
As to `Cc1cccc(CN2CCCC2c2cccc(CCC(=O)O)n2)c1` (stereo unspecified), the cytotoxicity at 10 µM was -12.6%.
Turning to `Cc1cncc(CN2C[C@@H](O)[C@H](Oc3ccccc3)C2)c1`, the cytotoxicity at 10 µM was determined as 0.442%.
Turning to `O=C(C1CCCC1)N1CCC(c2n[nH]c3nccnc23)CC1`, the cytotoxicity at 10 µM is 0.165%.
In the case of `CC(=O)N1CCCC1c1cc(N2CCN(CC(C)(C)C)CC2)cc(C)n1` (stereo unspecified), the cytotoxicity at 10 µM is -6.41%.
On to `Cc1ccc(-c2nc(CC(=O)N3CCCC(NC(=O)C(C)C)C3)cs2)o1` (stereo unspecified), for which the cytotoxicity at 10 µM was -50.5%.
In the case of `OCC(CO)Nc1nc(C(F)F)nc2ccccc12` it was 6.96%; in that of `CCOc1nnc(CN2CCN(CCOC)C(C)C2)s1` (stereo unspecified), -11.1%; in that of `O=C(c1cc(C2CC2)nc2onc(-c3ccccc3)c12)N1CCOCC1`, -40.5%.
In the case of `O=C(CCC1CCCO1)NCCN1CCCCC1` (stereo unspecified) it was -3.79%; in that of `CN(c1ncc(S(N)(=O)=O)s1)C1CCC1`, 4.13%.
For the molecule `COCCNc1ccccc1CNC(=O)NCc1cnc(C)s1`, the cytotoxicity at 10 µM is 10.6%.
Take `CCc1noc(CS(=O)(=O)C(C)c2nc(C3CC3)no2)n1` (stereo unspecified): the cytotoxicity at 10 µM worked out at 11.3%.
As to `O=C(c1ccc2nccn2c1)N1CCCC1c1noc(C2CC2)n1` (stereo unspecified), the cytotoxicity at 10 µM was -4.68%.
Consider `CN(C)c1cc(CNCc2cccc3c2OCCO3)ccn1`, for which the cytotoxicity at 10 µM stood at 3.57%.
In the case of `COCCNC(=O)CN(C)Cc1ccc(F)cc1Cl`, the cytotoxicity at 10 µM is -1.02%.
With `CCC(C)NC(=O)c1nnn(-c2cccc3c2CCN(C)C3)c1C` (stereo unspecified), the cytotoxicity at 10 µM was -6.39%.
`CNC(=O)CS(=O)(=O)Cc1ccc(OC)c(F)c1`: the cytotoxicity at 10 µM is -6.7%.
As to `CN(Cc1ccccc1)CC(C)(C)NC(=O)c1ccc(C(N)=O)cn1`, the cytotoxicity at 10 µM was -0.616%.
Regarding `O=S1(=O)CCC(CNS(=O)(=O)N2CCc3ccccc3C2)C1` (stereo unspecified), the cytotoxicity at 10 µM was -10.7%.
In the case of `COc1ccc(CN2CCC(C(N)=O)CC2)cc1SC(F)(F)F`, the cytotoxicity at 10 µM was -20.3%.
Consider `CCOc1cc(C(=O)N(C)C)ccc1NC(=O)C(C)c1ccsc1` (stereo unspecified), for which the cytotoxicity at 10 µM was 5.61%.
Regarding `CN(Cc1ccc([S+](C)[O-])cc1)c1cncc(Cl)n1` (stereo unspecified), the cytotoxicity at 10 µM was -10.6%.
In the case of `Cc1nc(SC2CCN(c3sccc3C#N)C2=O)oc1C` (stereo unspecified) it was -4.92%; in that of `N#CC1(NC(=O)c2ccc(F)c(Br)c2)CCSC1` (stereo unspecified), -7.08%; in that of `CCCNC(=O)C1CCN(CC(O)c2ccc(C(F)(F)F)cc2)CC1` (stereo unspecified), 2.68%.
On to `CC(C)c1noc(CCC(=O)N2CCSCC2)n1`, for which the cytotoxicity at 10 µM was -2.99%.
In the case of `COc1cc(C)c(NC(=O)NCCn2cccc2)cc1OC` it was 0.414%; in that of `O=C(CNc1cccc(S(=O)(=O)C(F)F)c1)NCc1ccco1`, -40.5%.
In the case of `CCC(CC)c1nnc(NC(=O)N2CCCC(NC(C)=O)C2)s1` (stereo unspecified) it was 5.9%.
In the case of `Cc1ccc2cc(C(=O)N3CCC(O)(C(F)(F)F)CC3)ccc2n1` it was -54.7%; in that of `Cn1cc(C(=O)N2CCOc3ccccc32)ccc1=O`, 13%.
For the molecule `CCN(C(=O)COC)C(c1cccnc1)c1ccc2c(c1)CCO2` (stereo unspecified), the cytotoxicity at 10 µM is -12.4%.
Turning to `COCC1c2nnn(C)c2CCN1C(=O)CCc1cccc(OC)c1` (stereo unspecified), the cytotoxicity at 10 µM was -90.4%.
Consider `COc1cc(F)ccc1CC(=O)N1CC[C@H]2C(=O)NCCO[C@H]2C1`, for which the cytotoxicity at 10 µM was -108%.
Consider `COCc1cnc2n1CCN(C(=O)c1oc3ccccc3c1C)C2C` (stereo unspecified), for which the cytotoxicity at 10 µM was -104%.
In the case of `CCOCc1cnc2n1CCN(C(=O)c1cccc3c1OCCO3)C2C` (stereo unspecified) it was -98.2%.
In the case of `Cc1cnc(C(=O)N2CCN3C[C@H](OCc4cccnc4)C[C@H]3C2)cn1` it was -59.7%; in that of `O=C(C1CCOC1)N1CCC2(CCN(Cc3nccs3)CC2)CC1` (stereo unspecified), -73.3%.
Regarding `O=C(c1ccoc1)N1CC[C@@H]2O[C@@H](COCc3ccncc3)CC[C@@H]21`, the cytotoxicity at 10 µM was -80.4%.
Turning to `c1cc(CN2CCOCC3(CCN(C4CCOCC4)C3)C2)ccn1` (stereo unspecified), the cytotoxicity at 10 µM was determined as 0.866%.
In the case of `O=C1NC2(CCNCC2)CC1c1cccnc1` (stereo unspecified) it was 1.77%; in that of `c1cncc(-c2nc(C3CC3)ncc2-c2ccnc(N3CCCC3)n2)c1`, -2.5%.
Consider `CC(C)CC(=O)N1CC(=O)c2sc(Nc3ccc(F)cc3)nc2C1`, for which the cytotoxicity at 10 µM is -2.28%.
Regarding `Cc1nc2sccn2c1C(=O)N1CCc2c(nc(N(C)C)[nH]c2=O)C1`, the cytotoxicity at 10 µM came to 5.06%.
On to `CC(C)N(C)C(=O)C1CCC(=O)N(CCc2cccc(F)c2)C1` (stereo unspecified), for which the cytotoxicity at 10 µM was -4.57%.
As to `CSc1nnc(CC2CCN(C(=O)CCc3cccnc3)CC2)n1C`, the cytotoxicity at 10 µM is -43.5%.
In the case of `CCc1nc2c(c(N3CCOCC3)n1)CCN(C(=O)c1ccon1)CC2` it was 10.6%.
`CC(C)N(C(=O)N1CCn2cncc2C1)C(C)C`: the cytotoxicity at 10 µM is -12.3%.
As for `O=C(O)CCc1cc2n(n1)CCCN(C(=O)c1ccc(Cl)s1)C2`, the cytotoxicity at 10 µM was -6.06%.
As to `CS(=O)(=O)N1CC[C@]2(O)CCN(c3cc(C#N)ccn3)C[C@@H]2C1`, the cytotoxicity at 10 µM was determined as 6.36%.
For the molecule `CCCC(C)NC1CCN(c2ccc(-n3ccnc3C)cc2)CC1` (stereo unspecified), the cytotoxicity at 10 µM is -3.67%.
With `C=C(C)COc1cccc(C(=O)NC(C)c2nnn[nH]2)c1` (stereo unspecified), the cytotoxicity at 10 µM was -8.32%.
In the case of `COc1ccc(Cc2noc(-c3ccc(NC(C)CO)nc3)n2)cc1` (stereo unspecified) it was -3.06%.
In the case of `CCc1cc(-c2ccnc3c2ccn3C)nc(N2CCOCC2)n1`, the cytotoxicity at 10 µM is -7.09%.
`COCC(=O)N(Cc1cccc(C)c1)Cc1ccccc1OC`: the cytotoxicity at 10 µM is -51.4%.
In the case of `O=C(CCN1CCCC1)N1CC[C@@H](c2ccc3ccccc3c2)[C@H](O)C1` it was 2.97%; in that of `O=C(O)C1(Cc2ccc(Cl)cc2)CCN(c2ncccc2F)CC1`, -1.29%.
In the case of `CNC(=O)[C@@H]1C[C@@H](NC(=O)Cc2nonc2C)CN1Cc1sccc1C` it was -4.42%; in that of `CCc1cc(NC2CCN(CC(N)=O)CC2)nc(N2CCCCC2)n1`, -4.75%; in that of `Cc1nn(C)cc1-c1ccnc(N(C)Cc2ccoc2)n1`, 23.8%.
With `CN1CCN(c2cnn(Cc3ccc(S(C)(=O)=O)cc3)c(=O)c2)CC1`, the cytotoxicity at 10 µM is -10.4%.
In the case of `O=C(O)C(c1ccc(Cl)c(F)c1)N1CCN(Cc2ccccn2)CC1` (stereo unspecified) it was 8.09%; in that of `COc1ccc(C(C)C)cc1C1CC(=O)NCc2nc(N(C)C)sc21` (stereo unspecified), -1.22%.
With `O=C(Nc1ccccc1Cl)N1CCN(CC2CC2)[C@@H]2CS(=O)(=O)C[C@@H]21`, the cytotoxicity at 10 µM was 2.72%.
In the case of `CN(C)CC1(O)CCCN(C(=O)Cc2ccc(Cl)c(Cl)c2)C1` (stereo unspecified) it was 0.355%.
In the case of `Cn1ncc(NC(=O)Cn2ccc(-c3ccc(F)cc3)n2)n1` it was 1.05%; in that of `CC(C)[C@H]1COC(=O)N1CC(=O)N1CCCN(C(=O)c2ccoc2)CC1`, 3.38%.
`O=c1[nH]c(NC2CCCC2)nc2nccc(-c3cccs3)c12`: the cytotoxicity at 10 µM was -18.1%.
With `CCn1cncc1CNc1ccc(-c2nc(CC(C)C)no2)cn1`, the cytotoxicity at 10 µM was -9.07%.
On to `CN1CCCC(c2cccc(Cc3ccccc3Cl)n2)C1` (stereo unspecified), for which the cytotoxicity at 10 µM turned out to be 1.03%.
Regarding `CN1CCCN(C(=O)NCc2cccnc2-n2cccn2)CC1`, the cytotoxicity at 10 µM was -17.9%.
With `COc1ccc(CNc2cnn(C)c(=O)c2Cl)cc1`, the cytotoxicity at 10 µM is -3.45%.
Regarding `c1cnnc(N2CCCC2CNc2ncnc3ccsc23)c1` (stereo unspecified), the cytotoxicity at 10 µM is -8.87%.
With `COc1cccc(COCC(O)CN2CC(n3cccn3)C2)c1` (stereo unspecified), the cytotoxicity at 10 µM is -8.52%.
For the molecule `CS(=O)(=O)NCCCN1CCCCC1c1cc2ccccc2[nH]1` (stereo unspecified), the cytotoxicity at 10 µM was -10.6%.
In the case of `Cc1ccoc1C(=O)NC1CCN(Cc2cccc3c2OCCO3)CC1`, the cytotoxicity at 10 µM amounted to 1.18%.
As for `CCCc1nnsc1C(=O)N1CCN(CC(C)O)CC1` (stereo unspecified), the cytotoxicity at 10 µM was -5.3%.
As for `COCC(=O)N(C)Cc1nc(N2CCCC2)ncc1-c1ccncc1`, the cytotoxicity at 10 µM came out at 12.3%.
Consider `Fc1cccc(-c2nnn3c2COC(CNCc2ccsc2)C3)c1` (stereo unspecified), for which the cytotoxicity at 10 µM is -1.52%.
In the case of `CCn1cc2c(n1)CN(Cc1sccc1C)CC2COCC1CC1` (stereo unspecified) it was -57.3%; in that of `COCCN1CCC(c2nc3ccc(N4CCCC4)cn3n2)CC1`, 11.8%.
Regarding `Cn1cc(N2C(=O)CC[C@@H]3[C@H]2CCN3C(=O)c2cscn2)cn1`, the cytotoxicity at 10 µM was -81.5%.
With `COCCN1CCc2cc(C(=O)NCC3CC3)c(NC(C)C)nc2CC1`, the cytotoxicity at 10 µM worked out at 73.6%.
For `Cc1cccc(CNC2CC3(CCN(CCO)CC3)c3ccccc32)n1` (stereo unspecified), the cytotoxicity at 10 µM was -110%.
For the molecule `Cc1cccc(CN2CC[C@H]3[C@H]2CCN3Cc2cnn(C)c2)n1`, the cytotoxicity at 10 µM turned out to be 8.67%.
